# Source: ChEMBL document CHEMBL4513216, “Probing the Open Global Health Chemical Diversity Library for Multistage-Active Starting Points for Next-Generation Antimalarials” (ACS Infect Dis, 2020)
# Assay: Toxicity liver stage against HepG2, at 10uM
# Type: cell-based
# Design: test concentration 10 uM, cell line HepG2-A16-CD81EGFP
# Details: human, HepG2-A16-CD81EGFP cells; read-out: INHIBITION
# Procedure, shortened: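 Uninfected HepG2-A16-CD81EGFP cells, 3 × 10^3 per well, 1536-well, plated on prespotted compound at 10 μM final, parasite-free screening media added to match infected plates; puromycin 10 μM positive, DMSO 0.5% negative; run in parallel with 48 h PbLuc assay at 37 °C, 5% CO2; viability by CellTiter-Glo luminescence, normalized to controls.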
row,Compound,cytotoxicity at 10 µM [%]
1,O=C(C1CCCC1)N1CCC(C2CCN(Cc3ccc(Cl)cc3)C2)CC1 (stereo unspecified),-2.45
2,CNc1nc(CNC(=O)Nc2cccc(C)c2Cl)cs1,-9.04
3,NC(=O)Cn1c(CO)cnc1SCc1ccccc1Cl,0.252
4,CSCC[C@H](NC(C)=O)C(=O)N(C)Cc1ccc(-n2cccn2)cc1,-122
5,CCCC(=O)NCCc1cc(N2CCN(C(C)=O)CC2)nc(C2CC2)n1,-28.2
6,CNC(=O)c1ccc(-c2ccc(CNC(=O)COC)cc2)nc1C,-5.52
7,CC(C)Oc1ccccc1C1CC(=O)Nc2c1cnn2C (stereo unspecified),2.09
8,Cc1noc(CNc2ccccc2CC(=O)N(C)C)n1,2.69
9,CCOC1CC2(CCN(C(=O)COC)CC2)c2cc(F)ccc21 (stereo unspecified),-136
10,CCn1cnnc1CNC(=O)N1CCOC(c2ccccc2Cl)C1 (stereo unspecified),9.32
11,CC(O)CNC(=O)c1nc(Cc2c(Cl)cccc2Cl)no1 (stereo unspecified),3
12,CN(C)c1ncccc1CNC(=O)NCc1cccs1,-4.87
13,CN(C)[C@@H]1CN(C(=O)c2cc3ccc(F)cc3[nH]2)C[C@H]1O,1.05
14,Fc1ccc(OCCCN2CC(n3cccn3)C2)cc1,2.16
15,CCn1ncc2c1NC(=O)C(C#N)C21CCCC1 (stereo unspecified),-0.242
16,CS(=O)(=O)c1ccccc1C(=O)NCCCN1CCc2ccccc2C1,1.01
17,O=C(CCC1CCCO1)NCc1ccnc(-n2cccn2)c1 (stereo unspecified),-14.6
18,CCCC(=O)Nc1cc(C(=O)NC(C)Cc2ccncc2)ccc1C (stereo unspecified),2.52
19,CCc1c(C)sc2nc3n(CCN4CCCCC4)nc(SC)n3c(=O)c12,2.68
20,COc1ccc(-c2noc([C@@H](C)NS(=O)(=O)CC(C)C)c2C(=O)O)cc1,-5.23
21,Cc1nc(-c2ccccc2)sc1C(=O)N(C1CC1)C1CC(=O)NC1=O (stereo unspecified),2.78
22,COC(=O)C1Cc2nc[nH]c2CN1Cc1ccc(Sc2ncccn2)o1 (stereo unspecified),-3.94
23,CCCn1nnnc1CN1Cc2ccccc2CC1c1nnc(C)o1 (stereo unspecified),9.52

row,Compound,cytotoxicity at 10 µM [%]
1,CC(C)(C)CC(=O)Nc1ncn(CC(=O)NCc2ccccc2)n1,-3.38
2,O=C(NCCc1c[nH]cn1)C1CCCN(Cc2ccco2)C1 (stereo unspecified),-0.123
3,CC(CNC(=O)CCc1ccccn1)c1ccsc1 (stereo unspecified),-3.3
4,CCCOc1ccc(C2SCC(=O)Nc3c2c(=O)[nH]n3C(C)C)cc1 (stereo unspecified),5.95
5,CC(=O)N1CCC2(CC1)NC(=O)[C@H]1CN(Cc3cccnc3)C[C@H]12,-1.77
6,CCCc1n[nH]c(C2CN(Cc3nnc(C4CC4)n3C)CCO2)n1 (stereo unspecified),-2.36
7,COCCNC(=O)Nc1ccc(C(=O)N2CCSCC2)cc1C,-2.13
8,Cc1nonc1OCCNC(=O)COc1ccc(F)cc1F,-1.17
9,O=C(Cc1ccsc1)N1CCC(c2ccncc2)CC1,8.89
10,Cc1ccc(-c2noc(CCC(=O)NC(C)Cn3cccn3)n2)cc1 (stereo unspecified),8.41
11,CCOc1ccccc1OCC(=O)NCc1ncc(C)c(OC)c1C,1.09
12,COc1ccc(C(C)NCCc2ccc(NC(C)=O)cc2)c(OC)c1 (stereo unspecified),4.49
13,Cc1nn(C)c(C)c1CN(Cc1cccn1-c1cccnc1)C(C)C,-3.16
14,Cc1n[nH]c(-c2ccc(NC(=O)C(C)N3CCN(C)CC3)cc2)n1 (stereo unspecified),6.03
15,Cn1ccc(C(=O)Nc2nnc(-c3ccccn3)[nH]2)cc1=O,6.69
16,Cc1cccc(CN2CCC(n3cc(CCO)nn3)CC2)c1C,0.636
17,CSCCNC(=O)C1CCC(=O)N(C2CCCC2)C1 (stereo unspecified),-3.75
18,Cc1noc(C)c1-c1cc(CC2CCN(C(=O)c3cc[nH]n3)C2)ncn1 (stereo unspecified),-13.4
19,CN(C)c1cccc(C2CCN(C3COCC3O)CC2)n1 (stereo unspecified),-13.9
20,Cc1noc(C2CCCN(C(=O)c3cncc(Br)c3)C2)n1 (stereo unspecified),-1.82
21,CC(C)(C)C(O)CN1CCN(C(=O)COCC2CC2)CC1 (stereo unspecified),5.54
22,CC(C)NC(=O)CS(=O)(=O)Cc1coc(-c2ccc(F)cc2)n1,-6.6
23,COc1ccc(CC(=O)NCCCc2nnc3nc(C)cc(C)n23)cc1,4.45

row,Compound,cytotoxicity at 10 µM [%]
1,Cc1cnn(CCNCc2ccc(OCc3csc(C)n3)cc2)c1,-6.32
2,CC(=O)N1CCC2(CC1)CC(Oc1ccccc1)CO2 (stereo unspecified),-8.77
3,COc1c(C)cnc(CN2CCCC2Cn2nc(C)nc2C)c1C (stereo unspecified),-3.21
4,Cn1ccnc1-c1cn(Cc2cn3c(n2)SCC3)nn1,-0.773
5,CN(Cc1nc(CS(C)(=O)=O)no1)c1ccccc1,4.04
6,COCCCN(CCOC)C(=O)Nc1ccc(C)cc1C,4.16
7,CCOCc1nc2c(c(N(C)Cc3ccsc3)n1)CCNCC2,11.1
8,Cc1noc(C)c1C(=O)N1C[C@@H]2CCCO[C@@H]2[C@H](N(C)C)C1,9.85
9,CC(CN1CCOCC1)N(Cc1ccccc1)Cc1ccncc1 (stereo unspecified),5.5
10,CC(NC(=O)c1cc(=O)n(C)c(=O)n1C)c1ccccc1-n1cccn1 (stereo unspecified),-9.47
11,CCCc1nc(N2CCCN(c3ccncc3)CC2)c2cnn(C)c2n1,-2.47
12,CCCc1nc(N[C@H]2COC[C@@H]2N2CCCC2)c2cnn(C)c2n1,-6.56
13,Cn1cc(S(=O)(=O)N(CC(F)(F)F)C2CC2)cc1C(N)=O,-5.02
14,Cc1ccc(-c2noc([C@H](N)CC(C)C)n2)nn1,1.27
15,CC(=O)N1C[C@H](NS(=O)(=O)N2CCCC2)[C@@H](c2ccc(C)o2)C1,-1.91
16,O=C(CSC1CCc2ccccc2NC1=O)NCc1cccs1 (stereo unspecified),-2
17,Cc1nnc(N2CCCC3(CN(Cc4nccn4C)CCO3)C2)o1 (stereo unspecified),-6.83
18,Cc1ccc2nc(C3CCCN3Cc3scnc3C)[nH]c2c1 (stereo unspecified),8.2
19,COc1ccc(Cc2ncc3c(n2)CN(C(=O)CO)C3)cc1,0.624
20,COCCN1CCCC2(CCC(=O)N2Cc2cccnc2)C1 (stereo unspecified),4.32
21,Cc1cnn(CC2CCCCN2CC(=O)NCc2ccccn2)c1 (stereo unspecified),-6.16
22,CS(=O)(=O)Cc1nc(CNc2ccc(F)c(F)c2)cs1,-6.92
23,CN(C)CCCn1ccnc1C1CCN(C(=O)Cc2cccnc2)CC1,4.77

row,Compound,cytotoxicity at 10 µM [%]
1,Cc1nn(CCCNC(=O)C2CCN(S(C)(=O)=O)CC2)c(Cl)c1Cl,-11.3
2,CCN1CCNC(=O)C12CCN(C(=O)c1ccccn1)CC2,-0.514
3,Nc1nc2c(c(NCC(c3cccnc3)N3CCOCC3)n1)CCCC2 (stereo unspecified),-14.9
4,CCn1ncc(CN2CCC(O)(Cn3ccc4ncccc43)CC2)c1C,-0.692
5,c1ccc(-c2nc(CN3CCn4c(nnc4C4CC4)C3)cs2)cc1,-3.92
6,O=C1COc2cc(S(=O)(=O)NCCC3=CCCCC3)c(Br)cc2N1,15.7
7,Cn1cc(Cl)cc1C(=O)N1CCN(Cc2ccsc2)CC1,-2.86
8,Cc1nn(C)c(Oc2ccc(Cl)cc2)c1CN1CCOC(CN)C1 (stereo unspecified),8.85
9,Cc1c(C2CCCN(C(=O)c3cccnc3)C2)n2c(nc1=O)CCC2 (stereo unspecified),-17.1
10,Cc1csc(C(=O)N2CCC(S(C)(=O)=O)CC2)c1,2.7
11,Cc1ccccc1N1CCCN(C(=O)CN2C(=O)OC[C@@H]2C(C)C)CC1,4.02
12,Cc1cc(C)n(CC2CCCN2C(=O)c2ccc3c(c2)OCO3)n1 (stereo unspecified),-9.31
13,Cc1cc(N2CCc3c(nc(C(C)C)n3C)C2)nc(N)n1,-6.79
14,CC(c1nc(C2CC2)no1)N1CCN(Cc2cccc(F)c2F)CC1 (stereo unspecified),-4.93
15,c1cncc(CN2Cc3nccn3CC(Cn3cccn3)C2)c1 (stereo unspecified),-102
16,CCc1nc(C2CCCN2CC(=O)NCCc2ccsc2)no1 (stereo unspecified),-2.81
17,COc1ccc(S(=O)(=O)NC(=O)COC2CCCCC2)cc1,-1.64
18,Cc1c(Cl)cccc1NC(=O)N1CCC2(CC1)NC(=O)CC2C(=O)O (stereo unspecified),-1
19,COC(=O)C(NC(=O)CCOC(C)C)c1cc(F)ccc1F (stereo unspecified),-4.11
20,Cc1nn(C)c(Cl)c1C1CCCN1Cc1cn2ccsc2n1 (stereo unspecified),-44.5
21,CNS(=O)(=O)c1cccc(C(C)NCc2ccco2)c1 (stereo unspecified),4.61
22,CCN1CCN(c2ncc3c(=O)n(Cc4ccco4)ccc3n2)CC1,-15.9
23,Cc1cc(C(=O)N2CCCC(c3nccn3Cc3cscn3)C2)on1 (stereo unspecified),-1.32

row,Compound,cytotoxicity at 10 µM [%]
1,CN(C)[C@H]1C[C@@H](Cc2cc(-c3ccc(F)cc3)on2)C1(C)C,-12.3
2,O=C1COC2(CCN(Cc3ccco3)CC2)CN1CCn1cccn1,10.2
3,CCSCC(C)NCc1nn(C)c2ccc(C)cc12 (stereo unspecified),1.71
4,Cc1ccc2[nH]c(CO[C@H]3CN(C(=O)C4CC4)C[C@H]3F)nc2c1,-11.6
5,Cc1ccc(OCc2cccc(C(=O)N(C)CCC#N)c2)cn1,-3.3
6,CN(C)Cc1noc2c1CN(C(=O)c1ccncc1)CC2,-1.28
7,O=C(NCc1cccc(F)c1)NCC(O)c1cccc(F)c1 (stereo unspecified),-7.58
8,O=C([C@@H]1CCCO1)N1CCC(Cn2cc(-c3ccsc3)nn2)CC1,3.43
9,NC(=O)C(NC(=O)COC1CCCC1)c1ccccc1 (stereo unspecified),3.25
10,Cc1ccc(C(C(=O)NCCc2nc(C)cc(=O)[nH]2)N(C)C)cc1 (stereo unspecified),1.92
11,CC(C)CC(NC(=O)c1ccco1)c1nc2cccnc2n1C (stereo unspecified),6.08
12,CC(C(=O)Nc1cccc(Cl)c1SC(F)F)S(C)(=O)=O (stereo unspecified),0.685
13,CCN(CC)C(=O)CN(C)Cc1nc2c(cnn2C)c(=O)[nH]1,-0.958
14,Cc1ccc(C(=O)N2CC[C@H]3[C@@H]2CCC(=O)N3c2cccnc2)o1,-106
15,CNCc1cnc(Nc2ccccc2)nc1,1.38
16,CS(=O)(=O)NCc1nnc2n1CCN(Cc1ccccn1)C2,-75.5
17,COc1ccc(C2CCCN2C(=O)c2cc(C(C)C)on2)cc1 (stereo unspecified),0.462
18,CC(C)C1CN(S(=O)(=O)N2CCCC2)CCCN1Cc1ccc(F)cc1 (stereo unspecified),7.2
19,Cc1nc(CCNC(=O)N2CCC(Cc3cnn(C)c3)C2)cs1 (stereo unspecified),-6.13
